Screening results: PubChem, several laboratories
TAAR1 ag = agonists of human TAAR1; Q96RJ0; 360,000 tested, 0.99% active; activation, % at 3 µM; CHO RD-HGA16 TAAR1, Fluo-8 calcium fluorescence; vehicle wells 0%, saturating PEA agonist 100%;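 active = activation above the mean activation of all test compounds in the run plus 3 SD, cut at about 38% in these data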
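Signal – calcium-sensitive Fluo-8 signal, excitation 470-495, emission 515-575 nm · System – RD-HGA16 (CHO) cells co-expressing Gα16 and hTAAR1 · Incubation – 17-24 h seeding, 75 min 37 °C dye, 30 min RT · Compound dosing – 3 µM single concentration · Repeats – no replicates (n 1)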
TRPML3 ag = human mucolipin-3 channel agonism. Q8TDD5. HEK293 TRPML3-YFP, Fluo-8 calcium fluorescence; 100% = the carbachol control signal. activation, % at 3 µM. 220,000 tested, 0.29% active;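 active = activation above its plate's cutoff, the mean activation of the plate's test wells plus 3 SD, cut at about 12% in these data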;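 note: 0% = DMSO only wells and 100% = carbachol wells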
Target sequence (Q8TDD5 whole entry, looked up): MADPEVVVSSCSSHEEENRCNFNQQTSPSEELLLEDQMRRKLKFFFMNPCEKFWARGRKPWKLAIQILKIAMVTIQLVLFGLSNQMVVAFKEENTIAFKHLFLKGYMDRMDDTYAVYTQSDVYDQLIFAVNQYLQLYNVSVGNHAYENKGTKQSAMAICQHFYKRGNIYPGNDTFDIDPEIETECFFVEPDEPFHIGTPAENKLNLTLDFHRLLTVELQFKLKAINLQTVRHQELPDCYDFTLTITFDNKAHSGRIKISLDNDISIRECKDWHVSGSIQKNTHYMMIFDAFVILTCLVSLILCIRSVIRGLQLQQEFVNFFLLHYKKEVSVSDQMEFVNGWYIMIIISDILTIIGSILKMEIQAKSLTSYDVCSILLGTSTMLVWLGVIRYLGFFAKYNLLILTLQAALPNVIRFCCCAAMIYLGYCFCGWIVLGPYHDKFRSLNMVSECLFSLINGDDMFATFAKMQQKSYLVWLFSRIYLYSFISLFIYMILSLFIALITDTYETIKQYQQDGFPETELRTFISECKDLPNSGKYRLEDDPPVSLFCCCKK
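Test system – HEK293 line with stable expression of human TRPML3-YFP channel · Control set – carbachol 87 µM final as high control (100%), DMSO as low control (0%) · Signal – Fluo-8 calcium dye fluorescence, ex 470-495, em 515-575 nm · Incubation – 1-h 37 °C dye load, 5-s basal, 120-s post-compound reads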
zfTRPN1 agonist = zebrafish TRPN1 (NompC) channel agonism; activation, % at 3 µM; AID 1424; HEK293 zebrafish TRPN1-YFP, Fluo-8 calcium fluorescence; 100% = response to 87 µM carbachol; 220,000 tested, 0.18% active;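 active = activation above its plate's cutoff, the mean activation of test wells on that plate plus 3 SD, cut at about 19% in these data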;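 note: 0% = DMSO alone and 100% = 87 µM carbachol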
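System: zebrafish TRPN1-YFP in HEK293 cells / Dosing: 3 µM single point / Timing: dye loading 1 h at 37 °C, then 30 min room temperature / Signal: Fluo-8 calcium fluorescence, excitation 470-495 nm, emission 515-575 nm / Read-out basis: percent activation from peak over basal fluorescence ratio, control-normalized / Control set: high carbachol 87 µM, low DMSO alone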
GPR7 antagonist = human neuropeptides B/W receptor 1 antagonism; GPR7-expressing cells, fluorescence antagonist assay; inhibition, % at 4.4 µM; 290,000 tested, 1.1% active; AID 1861; in the data active = inhibition above about 16%, passing the limit was not always enough;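 note: cells stimulated with the agonist NPW; 0% = agonist with vehicle and 100% = vehicle without agonist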
TAAR1 antagonist = human TAAR1 antagonism. Q96RJ0. inhibition, % at 3 µM. 360,000 tested, 1.5% active. CHO RD-HGA16 TAAR1, Fluo-8 calcium fluorescence, antagonist. AID 624466;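 active = inhibition above a per-plate cutoff, the mean inhibition of test compounds on that plate plus 3 SD, cut at about 49% in these data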;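 note: 0% = DMSO plus EC80 beta-PEA response and 100% = DMSO alone without agonist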
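System: RD-HGA16 CHO cells with stable hTAAR1 and Gα16 | Probe or stimulus: EC80 β-phenethylamine stimulus | Dosing: 3 µM, single point | Times: Dye loading 75 min at 37 °C, then 30 min room temperature | Measured by: Fluo-8 calcium-sensitive fluorescence | Read-out basis: % inhibition of agonist calcium response | Replicates: n of 1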
LANA-H2B inh = blocks KSHV LANA binding to histone H2A/H2B; Q9QR71; cell-free LANA-H2A/H2B peptide, fluorescence polarization; inhibition, % (test concentration not listed); 320,000 tested, 0.6% active; in the data active = inhibition mostly above about 10%, no sharp cut-off; inactive = mostly below about 6.7%
* hit, by the source's call. An excerpt weighted towards active compounds, which were near 3.4% of everything screened.

How did O=c1cc(N2CCOCC2)[nH]c(=O)n1-c1ccc(Cl)cc1 do in these assays?
TAAR1 ag: 0; TRPML3 ag: 0; zfTRPN1 agonist: 1; GPR7 antagonist: -10; TAAR1 antagonist: 10; LANA-H2B inh: -1

What do the screens show for `COc1cc(SC)ccc1C(=O)NCCOc1ccc(Cl)cc1`?
TAAR1 ag: 7; TRPML3 ag: -1; zfTRPN1 agonist: 0; GPR7 antagonist: 19; TAAR1 antagonist: 0; LANA-H2B inh: 12

Results for COc1cccc(Oc2ccc(C(F)(F)F)cc2NC(=O)C2=COCCO2)c1 ?
TAAR1 ag: 1; GPR7 antagonist: -12; TAAR1 antagonist: -34; LANA-H2B inh: -1

How did Cc1nn(-c2ccc(Cl)cc2)c2[nH]c(=O)c(CNCc3ccc4c(c3)OCO4)cc12 do in these assays?
TAAR1 ag: 5; TRPML3 ag: 0; zfTRPN1 agonist: 0; GPR7 antagonist: -12; TAAR1 antagonist: 21; LANA-H2B inh: 24*

What do the screens show for `COC(=O)C1=C(C)NC2=C(C(=O)CC(c3cccs3)C2)C1c1ccsc1` (stereo not given)?
TAAR1 ag: 10; TRPML3 ag: -1; zfTRPN1 agonist: 3; GPR7 antagonist: 22*; TAAR1 antagonist: 3; LANA-H2B inh: 1

What do the screens show for `CCN(CC)C(=O)Cn1cc(C(=O)C(=O)N2CCN(c3ccc([N+](=O)[O-])cc3)CC2)c2ccccc21`?
TAAR1 ag: -2; GPR7 antagonist: -12; TAAR1 antagonist: -2; LANA-H2B inh: 1

How did COC(=O)N(NC(=O)C(O)(CCC(C)C)CCC(C)C)c1ccccc1 do in these assays?
TAAR1 ag: 0; TRPML3 ag: 0; zfTRPN1 agonist: 1; GPR7 antagonist: 24*; TAAR1 antagonist: -1; LANA-H2B inh: 1

How did CC(C)(C)S(=O)N1Cc2cc(C(=O)NCC(F)(F)F)nc(-c3cccc(-c4cccc(F)c4)c3)c2[C@H]1CCO (stereo not given in full) do in these assays?
TAAR1 ag: 10; TAAR1 antagonist: 62*

How did Cn1cc([C@]2(O)C(=O)Nc3ccc(OC(F)(F)F)cc32)c2ccccc21 do in these assays?
TAAR1 ag: 41*; TAAR1 antagonist: 40

Results for CN1CCN(C(=O)c2ccc(CSc3ccc(Cl)cc3)cc2)CC1 ?
TAAR1 ag: 7; TRPML3 ag: 2; zfTRPN1 agonist: 5; GPR7 antagonist: -1; TAAR1 antagonist: 11; LANA-H2B inh: -1

How did COc1ccc(OCC(=O)N2CCN(S(=O)(=O)c3ccccc3[N+](=O)[O-])CC2)cc1 do in these assays?
TAAR1 ag: 4; TRPML3 ag: 1; zfTRPN1 agonist: 0; GPR7 antagonist: -8; TAAR1 antagonist: 3; LANA-H2B inh: -4

What do the screens show for `COc1ccc(-n2nc(C(=O)NCC(=O)N3CCN(c4ccccc4OC)CC3)c3ccccc3c2=O)cc1OC`?
TAAR1 ag: 13; GPR7 antagonist: 0; TAAR1 antagonist: 52*; LANA-H2B inh: 2

How did COc1ccc(NC(=O)COC(=O)CCNC(=O)c2ccco2)cc1Cl do in these assays?
TAAR1 ag: 43*; TAAR1 antagonist: 12; LANA-H2B inh: -3

What do the screens show for `O=C1CCC[C@@H]2[C@H]3CCC[N+]4([O-])CCC[C@@H](CN12)[C@@H]34` (stereo not given in full)?
TAAR1 ag: -1; GPR7 antagonist: 5; TAAR1 antagonist: 15; LANA-H2B inh: 1

How did Cc1cc(NS(=O)(=O)c2c(C(=O)N3CCOCC3)c(C)n(C)c2C)ccc1Br do in these assays?
TAAR1 ag: 1; GPR7 antagonist: 9; TAAR1 antagonist: -37; LANA-H2B inh: -3

Results for CCCCOC(=O)COc1ccc(Cl)cc1Cl ?
TAAR1 ag: 0; TAAR1 antagonist: -12; LANA-H2B inh: 14*

What do the screens show for `C=CC[C@@H](CC(=O)N[C@H](CO)Cc1ccccc1)C(=O)N[C@H](COC(=O)[C@@H](CC=C)CC(=O)OC(C)(C)C)Cc1c[nH]c2ccccc12`?
TAAR1 ag: 22; TAAR1 antagonist: 65*; LANA-H2B inh: -2

Results for CCOC(=O)COc1ccc(S(=O)(=O)NCc2ccncc2)cc1 ?
TAAR1 ag: 6; TRPML3 ag: 3; zfTRPN1 agonist: 7; GPR7 antagonist: 18*; TAAR1 antagonist: -1; LANA-H2B inh: 2

Results for Clc1ccc(Cc2ccc(SCc3ccccc3)nn2)c(Cl)c1 ?
TAAR1 ag: 15; TRPML3 ag: 0; zfTRPN1 agonist: 0; GPR7 antagonist: -2; TAAR1 antagonist: 50*; LANA-H2B inh: 2

Results for CCOc1ccc(C(=O)NC(=S)Nc2cc(C)ccn2)cc1[N+](=O)[O-] ?
TAAR1 ag: -1; TAAR1 antagonist: 8; LANA-H2B inh: 98*

What do the screens show for `CCCCc1c(-c2cccc(OC)c2)ncn1CCc1ccccc1OC`?
TAAR1 ag: 22; TAAR1 antagonist: 56*

Results for Nc1cc(=O)[nH]c(SCC(=O)Nc2ccc(Oc3ccccc3)cc2)n1 ?
TAAR1 ag: 4; GPR7 antagonist: -10; TAAR1 antagonist: 7; LANA-H2B inh: 16*

Results for O=C(CCOc1ccccc1)NCC(c1ccco1)N1CCCCC1 (stereo not given) ?
TAAR1 ag: 7; TRPML3 ag: 0; zfTRPN1 agonist: 0; GPR7 antagonist: -6; TAAR1 antagonist: 5; LANA-H2B inh: 7.9*

How did OC(CNC1CCCCC1)CON=C1CCSc2c(Cl)cccc21 (stereo not given) do in these assays?
TAAR1 ag: 40*; TAAR1 antagonist: 18

Results for CC(C)S(=O)(=O)c1ccc(C(=O)Nc2ccc(F)cc2F)cn1 ?
TAAR1 ag: 14; TRPML3 ag: 1; zfTRPN1 agonist: 3; GPR7 antagonist: 4; TAAR1 antagonist: 15; LANA-H2B inh: 0

What do the screens show for `O=[N+]([O-])c1ccc(-[n+]2ccc3ccccc3c2)c([N+](=O)[O-])c1`?
TAAR1 ag: 16; TAAR1 antagonist: -3; LANA-H2B inh: -5

Results for O=[N+]([O-])c1ccc2nc(/C=C/c3ccc(Cl)cc3)[nH]c2c1 ?
TAAR1 ag: 4; TRPML3 ag: 0; zfTRPN1 agonist: 3; GPR7 antagonist: 13; TAAR1 antagonist: 53*; LANA-H2B inh: 1

Results for O=C(Nc1ccc2c(c1)OCCO2)C(=O)c1c[nH]c2ccccc12 ?
TAAR1 ag: 9; GPR7 antagonist: 13; TAAR1 antagonist: 54*; LANA-H2B inh: -5

What do the screens show for `CCc1nc2c(OCc3cc(Cl)cc(Cl)c3)cccn2c1N(C)C(=O)c1ccc(OC)cc1`?
TAAR1 ag: 6; TAAR1 antagonist: -33

What do the screens show for `S=c1[nH]nc(-c2cccs2)n1/N=C/c1c(Cl)cccc1Cl`?
TAAR1 ag: 48*; TRPML3 ag: 1; zfTRPN1 agonist: -3; GPR7 antagonist: -19; TAAR1 antagonist: 53*; LANA-H2B inh: 3
